Results published in ChEMBL document CHEMBL3286218, “Structure-activity relationship studies of N-methylated and N-hydroxylated spider polyamine toxins as inhibitors of ionotropic glutamate receptors” (J Med Chem, 2014).

Experiments:
Type in all cases: cell-based
[1] = target: Glutamate NMDA receptor; Grin1/Grin2a (Rattus norvegicus) (UniProt P35439+Q00959); experiment: Inhibition of rat recombinant GluN1/2A expressed in Xenopus oocytes assessed as inhibition of glutamate/glycine-evoked channel current at 100 nM at holding potential of -80 mV by two-electrode voltage clamp technique
Procedure, shortened: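 Single-concentration screen at 100 nM on oocytes expressing GluN1/2A (1:10 cRNA ratio), two-electrode clamp at −80 mV, rt, in frog Ringer's. Percent inhibition of current evoked by 100 μM L-glutamate plus 100 μM glycine, with compound bath-applied in Ringer's.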

[2] = target: Glutamate receptor 1 (Rattus norvegicus) (UniProt P19490); experiment: Inhibition of rat recombinant GluA1 expressed in Xenopus oocytes assessed as inhibition of glutamate-induced channel current at 100 nM at holding potential of -80 mV by two-electrode voltage clamp technique
Procedure, shortened: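 Xenopus oocytes injected with GluA1_i cRNA (25 nL of 1 ng/nL), kept 2–4 days at 17 °C in Barth's medium with gentamicin. Two-electrode voltage clamp at room temperature in superfused frog Ringer's (Ba2+-containing, pH 7.6). Current evoked by 300 μM L-glutamate; test compound at 100 nM added by bath, co-applied with agonist. Percent inhibition of the evoked current recorded.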

[3] = target: Glutamate NMDA receptor; Grin1/Grin2a (Rattus norvegicus, UniProt P35439+Q00959); experiment: Inhibition of rat recombinant GluN1/2A expressed in Xenopus oocytes assessed as inhibition of glutamate/glycine-evoked channel current at holding potential of -80 mV by two-electrode voltage clamp technique
Procedure, shortened: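 Oocytes were injected with GluN1/N2A cRNA at a 1:10 ratio (25 nL at 0.5 ng/nL), incubated at 17 °C in Barth's medium with gentamicin, and recorded after 2−4 days. Clamp at −80 mV, rt, in frog Ringer's (BaCl₂, pH 7.6). Increasing antagonist was co-applied with 100 μM L-glutamate plus 100 μM glycine. IC50 came from a Hill fit over 3−8 oocytes.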

Glutamate receptor 1 = Glutamate receptor 1 (Rattus norvegicus, UniProt P19490); experiment: Inhibition of rat recombinant GluA1 expressed in Xenopus oocytes assessed as inhibition of glutamate-induced channel current at holding potential of -80 mV by two-electrode voltage clamp technique
Procedure, shortened: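 GluA1_i cRNA (25 nL at 1 ng/nL) injected into collagenase-treated oocytes, kept at 17 °C in Barth's medium (pH 7.4) with gentamicin, recorded 2−4 days later. Held at −80 mV, rt, superfused with frog Ringer's (BaCl₂, pH 7.6). Antagonist co-applied with 300 μM L-glutamate at rising concentrations. Curves from 3−8 oocytes fitted to a Hill equation for IC50.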

Rattus norvegicus = organism: Rattus norvegicus; experiment: Selectivity ratio of IC50 for rat recombinant GluN1/2A expressed in Xenopus oocytes to IC50 for rat recombinant GluA1 expressed in Xenopus oocytes

Glutamate receptor 1, sequence (P19490 whole entry, the tested form may be a part): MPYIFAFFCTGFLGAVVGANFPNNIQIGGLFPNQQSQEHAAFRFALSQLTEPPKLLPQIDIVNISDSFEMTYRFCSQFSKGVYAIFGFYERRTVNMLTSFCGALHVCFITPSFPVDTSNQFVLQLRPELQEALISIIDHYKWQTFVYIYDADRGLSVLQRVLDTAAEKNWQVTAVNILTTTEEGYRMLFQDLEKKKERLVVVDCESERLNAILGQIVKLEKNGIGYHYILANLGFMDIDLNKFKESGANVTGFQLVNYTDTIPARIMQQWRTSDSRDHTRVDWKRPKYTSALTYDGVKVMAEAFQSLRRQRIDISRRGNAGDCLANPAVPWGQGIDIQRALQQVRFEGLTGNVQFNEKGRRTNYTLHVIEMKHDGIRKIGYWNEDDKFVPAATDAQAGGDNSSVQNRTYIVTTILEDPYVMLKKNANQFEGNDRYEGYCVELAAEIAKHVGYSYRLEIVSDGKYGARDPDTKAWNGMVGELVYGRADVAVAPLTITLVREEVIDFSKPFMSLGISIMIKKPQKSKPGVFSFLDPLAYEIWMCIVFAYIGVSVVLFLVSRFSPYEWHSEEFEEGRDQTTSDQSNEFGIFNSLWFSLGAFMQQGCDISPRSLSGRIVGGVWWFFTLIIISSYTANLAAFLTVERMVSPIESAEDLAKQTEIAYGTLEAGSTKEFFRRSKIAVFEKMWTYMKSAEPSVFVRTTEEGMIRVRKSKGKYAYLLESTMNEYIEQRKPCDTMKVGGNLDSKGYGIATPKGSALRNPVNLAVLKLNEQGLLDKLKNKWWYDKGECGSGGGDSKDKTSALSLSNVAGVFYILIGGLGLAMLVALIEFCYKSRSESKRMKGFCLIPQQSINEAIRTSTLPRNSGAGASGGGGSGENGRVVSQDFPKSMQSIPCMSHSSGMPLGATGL
Glutamate receptor 1 (Rattus norvegicus), sequence (P19490 whole entry, the tested form may be a part): as above

| Structure (SMILES) | inhibition [1] | inhibition [2] | IC50 [3] | IC50 (Glutamate receptor 1) | Ratio IC50 (Rattus norvegicus) |
| --- | --- | --- | --- | --- | --- |
| NCCCNCCCCNCCCNCCCNCCCNC(=O)Cc1c[nH]c2ccccc12 | > 90% | – | – | – | – |
| NCCCNCCCCNCCCNCCCNCCCNC(=O)Cc1c[nH]c2cccc(O)c12 | > 90% | – | – | – | – |
| NCCCNCCCCNCCCNCCCN(O)CCCNC(=O)Cc1c[nH]c2cccc(O)c12 | > 90% | – | – | – | – |
| C[N+](C)(CCCC[C@H](N)C(=O)NCCCCCNC(=O)[C@H](CC(N)=O)NC(=O)Cc1c[nH]c2cccc(O)c12)CCCNC(=O)[C@@H](N)CCCNC(=N)N | < 20% | > 40% | 3850 nM | 123 nM | – |
| C[N+](C)(CCCC[C@H](N)C(=O)NCCCCCNC(=O)[C@H](CC(N)=O)NC(=O)Cc1c[nH]c2ccccc12)CCCNC(=O)[C@@H](N)CCCNC(=N)N | < 20% | > 40% | – | – | – |
| NCCCNCCCCNCCCNCCCNCCCNC(=O)Cc1ccc(O)cc1O | > 90% | – | – | – | – |
| NCCCNCCCCNCCCNCCCN(O)CCCNC(=O)Cc1c[nH]c2ccccc12 | > 90% | – | 12 nM | 11 nM | – |
| CN(CCCC[C@H](N)C(=O)NCCCCCNC(=O)[C@H](CC(N)=O)NC(=O)Cc1c[nH]c2ccccc12)CCCNC(=O)[C@@H](N)CCCNC(=N)N | < 20% | > 40% | – | – | – |
| N=C(N)NCCC[C@H](N)C(=O)NCCCNCCCC[C@H](N)C(=O)NCCCCCNC(=O)[C@H](CC(N)=O)NC(=O)Cc1c[nH]c2cccc(O)c12 | < 20% | 84% | 387 nM | 15 nM | 26 |
| CN(CCCC[C@H](N)C(=O)NCCCCCNC(=O)[C@H](CC(N)=O)NC(=O)Cc1c[nH]c2cccc(O)c12)CCCNC(=O)[C@@H](N)CCCNC(=N)N | < 20% | > 40% | 1630 nM | 52 nM | – |
| N=C(N)NCCC[C@H](N)C(=O)NCCCNCCCC[C@H](N)C(=O)NCCCCCNC(=O)[C@H](CC(N)=O)NC(=O)Cc1c[nH]c2ccccc12 | < 20% | 81% | – | – | – |
